Consider 25 compounds from ChEMBL document CHEMBL1123711, “Substituted 1,2,3,4-tetrahydroaminonaphthols: antihypertensive agents, calcium channel blockers, and adrenergic receptor blockers with catecholamine-depleting effects” (J Med Chem, 1987).

One may read the IC50 as the concentration at which inhibition is half-maximal. A word on the pA2: it is the negative logarithm of the molar antagonist concentration that doubles the agonist concentration needed for the same response. Low readings indicate a weaker antagonist, high ones a more potent antagonist.

Activity calls are given as the source filed them. The calls are words filed in the database; no cut-off is given here.

For experiment [1], the system named is Rattus norvegicus. As to the kind of experiment: Antihypertensive activity as percent maximum (over 24 hr) decrease in blood pressure at 135 umol/kg, perorally (~40-50 mg/kg) in 5 spontaneously hypertensive rats (SHR). It is filed as functional.
Experiment [2] is filed under the species Oryctolagus cuniculus. Kind of experiment: Calcium channel blocking activity in vitro in rabbit thoracic aorta preparation (n=4) by using linear regression analysis. It is filed as functional. A digest of the protocol:
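Rabbit thoracic aorta strips held under a 4-g preload in PSS at 37 °C, pH 7.35, gassed with 95% O2/5% CO2, equilibrated ≥1 h. Contraction by high-K+ (100 mM) PSS with Na+ reduced equimolarly. At plateau, cumulative test concentrations were added and relaxation was normalized to initial tension. IC50 by regression on the linear part of the concentration–response curve.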

Experiment [3] has as its system Rattus norvegicus. As to the kind of experiment: Antihypertensive activity as percent maximum (0-6 hr) decrease in blood pressure at 135 umol/kg, perorally (~40-50 mg/kg) in 5 spontaneously hypertensive rats (SHR). It is filed as functional.
Experiment [4] has as its system Rattus norvegicus. As to the kind of experiment: Antihypertensive activity as percent maximum (over 24 h) decrease in blood pressure at 135 umol/kg, perorally (~40-50 mg/kg) in 5 spontaneously hypertensive rats (SHR). The format is functional.
For experiment [5], the system named is Rattus norvegicus. Kind of experiment: Antihypertensive activity as percent average (over 24 hr) decrease in blood pressure at 135 umol/kg po (~40-50 mg/kg) in 5 spontaneously hypertensive rats (SHR); NA denotes not active. The format is functional, organism-based.
Experiment [6] deals with Rattus norvegicus. As to the kind of experiment: Antihypertensive activity as percent maximum (0-6 hr) decrease in blood pressure at 135 umol/kg po (~40-50 mg/kg) in 5 spontaneously hypertensive rats (SHR); NA denotes not active. The format is functional, organism-based.
Experiment [7] concerns Rattus norvegicus. As to the kind of experiment: Antihypertensive activity as percent average (over 24 hr) decrease in blood pressure at 135 umol/kg po (~40-50 mg/kg) in 5 spontaneously hypertensive rats (SHR). It is filed as functional.
The subject of experiment [8] is Rattus norvegicus. As to the kind of experiment: Antihypertensive activity as percent maximum (0-6 hr) decrease in blood pressure at 45 umol/kg poin 5 spontaneously hypertensive rats (SHR). The format is functional.
The target of experiment [9] is Adrenergic receptor alpha. Kind of experiment: Compound was evaluated for the alpha-Adrenoceptor pA2 blocking activity in vitro in rabbit thoracic aorta. It is filed as functional, tissue-based, Oryctolagus cuniculus.
The species entered for experiment [10] is Canis familiaris. As to the kind of experiment: Compound was evaluated for the slow action potential blockade in canine Purkinje fibers in vitro (n = 4).
The test system of experiment [11] is Rattus norvegicus. Kind of experiment: Antihypertensive activity as percent maximum (0-6 hr) decrease in blood pressure at 135 umol/kg po (~40-50 mg/kg) in 5 spontaneously hypertensive rats (SHR). The format is functional.
Experiment [12] relates to Rattus norvegicus. As to the kind of experiment: Percent Catecholamine-depletion in brain by administering a dose of 2 x 45 umol/kg, perorally to 4 spontaneously hypertensive rats (SHR). It is filed as functional. A digest of the protocol:
(§1)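 SHR given two oral doses of 45 µmol/kg, 17 h apart. Rats decapitated 4 h after the second dose; hearts and brains quickly removed and frozen. Tissue extracts in glutathione centrifuged at 0 °C, and the protein-free supernatant diluted and assayed in duplicate for catecholamines by radioenzymatic kit.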

The subject of experiment [13] is Rattus norvegicus. As to the kind of experiment: Percent Catecholamine-depletion in heart by administering a dose of 2 x 45 umol/kg, perorally to 4 spontaneously hypertensive rats (SHR). The format is functional. In a few lines: as §1
Experiment [14] concerns Rattus norvegicus. Kind of experiment: Antihypertensive activity as percent maximum (0-6 hr) decrease in blood pressure at 45 umol/kg po (~22 mg/kg) in 4 spontaneously hypertensive rats (SHR). It is filed as functional.
The subject of experiment [15] is Rattus norvegicus. As to the kind of experiment: Antihypertensive activity as percent average (0-24 hr) decrease in blood pressure at 45 umol/kg po (~22 mg/kg) in 4 spontaneously hypertensive rats (SHR). The format is functional.
Experiment [16] relates to Rattus norvegicus. Kind of experiment: Antihypertensive activity as percent maximum (0-6 hr) decrease in blood pressure at 135 umol/kg, perorally (~40-50 mg/kg) in 5 spontaneously hypertensive rats (SHR); NA denotes no activity. The format is functional, organism-based.
Experiment [17] deals with Rattus norvegicus. As to the kind of experiment: Antihypertensive activity as percent maximum (over 24 hr) decrease in blood pressure at 135 umol/kg, perorally (~40-50 mg/kg) in 5 spontaneously hypertensive rats (SHR); NA denotes no activity. The format is functional, organism-based.
Experiment [18] relates to Rattus norvegicus. Kind of experiment: Antihypertensive activity as percent maximum (over 24 hr decrease in blood pressure at 135 umol/kg, perorally (~40-50 mg/kg) in 5 spontaneously hypertensive rats (SHR). The format is functional.

As to `COc1ccc(OC)c2c1C[C@H](NCCCC(c1ccccc1)c1ccccc1)[C@@H](O)C2.Cl`, the Decrease in experiment [1] was 10%; in [3], 6%. The IC50 in experiment [2] amounted to 800 nM.
For the compound `COc1ccc(OC)c2c1C[C@H](NCCCCC(c1ccccc1)c1ccccc1)[C@@H](O)C2.Cl`, the IC50 in experiment [2] came to 2000 nM. Also, the Decrease in experiment [3] and in experiment [4] was 10% each time.
Take `Cc1cc2c(cc1C)C[C@H](O)[C@@H](NCCC(c1ccccc1)c1ccccc1)C2.Cl`: the Decrease in experiment [1] turned out to be 32%; in [3] it was 17%. Also, the IC50 in experiment [2] came out at 1000 nM.
Regarding `COc1cc2c(cc1OC)C[C@H](OC)[C@@H](NCCC(c1ccccc1)c1ccccc1)C2`, the IC50 in [2] amounted to 1800 nM. Further, the Decrease entry in experiment [5] and in [6] was “inactive” each time.
For the compound `COc1ccc(OC)c2c1C[C@H](NCCCCc1ccccc1)[C@@H](O)C2.Cl`, the figures for the Decrease in experiment [1] and in [3] were 23% and 26%, respectively. Besides, in experiment [2], the IC50 turned out to be 3600 nM.
As to `COc1ccc(OC)c2c1C[C@H](NCCCc1c[nH]c3ccccc13)[C@@H](O)C2.Cl`, the Decrease is listed as 24% in experiment [1] and 23% in experiment [3]. In addition, the concentration for half-maximal inhibition (IC50) in experiment [2] was determined as 23000 nM.
For the compound `Cl.Oc1cc2c(cc1O)C[C@H](O)[C@@H](NCCC(c1ccccc1)c1ccccc1)C2`, the IC50 in [2] was found to be 19600 nM. Moreover, the results for the Decrease in [7] and in [8] were 30% and 29%, respectively.
Regarding `COc1cc2c(cc1OC)C[C@H](N(C)CCC(c1ccccc1)c1ccccc1)[C@@H](O)C2`, the Decrease is reported as 19% in [1] and 11% in experiment [3]. In addition, in experiment [2], the IC50 was found to be 400 nM.
For the compound `COc1cc2c(cc1OC)C[C@H](O)[C@@H](NCCC(c1ccccc1)c1ccccc1)C2.Cl`, the pA2 in experiment [9] is given as 6. The values for the IC50 in experiment [10] and in experiment [2] were 270 nM and 400 nM, respectively. Moreover, the values for the Decrease in [7] and in experiment [11] were 34% and 32%, respectively. For the same compound, the Depletion in experiment [12] stood at 0%; in experiment [13] it was 97%. This compound showed a Max in [14] of 21%. For the same compound, the Average in experiment [15] is 25%.
For `COc1ccc(OC)c2c1C[C@H](NCCC(c1ccccc1)c1ccccc1)[C@@H](O)C2.Cl`, the Decrease stood at 19% in [1] and 15% in [3]. The IC50 in experiment [2] is 1500 nM.
With `COc1ccc(OC)c2c1C[C@H](NCC(c1ccccc1)c1ccccc1)[C@@H](O)C2.Cl`, the Decrease in experiment [1] is reported as 16%; in [3] it was 10%. Besides, in experiment [2], the IC50 was 13300 nM.
For `COc1cc2c(cc1OC)C[C@H](OC(C)=O)[C@@H](NCCC(c1ccccc1)c1ccccc1)C2.Cl`, the Decrease in experiment [1] and in experiment [3] was 34% throughout. The IC50 in [2] came to 2800 nM.
Take `COc1cc2c(cc1OC)C[C@H](O)[C@@H](NC(=O)CC(c1ccccc1)c1ccccc1)C2`: the Decrease in [1] is listed as 16%; in [3], 6%. Also, in [2], the IC50 is 9400 nM.
On to `COc1cc2c(cc1OC)C[C@H](O)[C@@H](NCCC1c3ccccc3-c3ccccc31)C2.Cl`, for which the figures for the Decrease in [1] and in [3] were 34% and 32%, respectively. In experiment [2], the IC50 was determined as 1400 nM.
Regarding `COc1cc2c(cc1OC)C[C@H](O)[C@@H](NCCC(c1ccccc1)C(C)C)C2.Cl` (some centres undefined), the IC50 in experiment [2] turned out to be 2500 nM. Further, the results for the Decrease in [3] and in [4] were 8% and 10%, respectively.
Consider `COc1ccc(OC)c2c1C[C@H](NCCCc1nc3ccccc3s1)[C@@H](O)C2.Cl`, for which the Decrease in experiment [1] and in [3] was 16% throughout. Further, the IC50 in [2] was 13500 nM.
For the compound `COc1cc2c(cc1OC)C[C@H](O)[C@@H](NCCC(c1ccccc1)c1ccccc1OC)C2.Cl` (some centres undefined), the Decrease in experiment [1] worked out at 28%; in [3], 21%. The IC50 in [2] stood at 600 nM.
Turning to `COc1ccc(OC)c2c1C[C@H](NCCc1ccccc1)[C@@H](O)C2`, the IC50 in experiment [2] turned out to be 21000 nM. Besides, the Decrease result in [16] and in [17] was “inactive” each time.
As to `Cl.O[C@H]1Cc2cc3c(cc2C[C@@H]1NCCC(c1ccccc1)c1ccccc1)OCO3`, the Decrease in experiment [1] and in experiment [3] was 25% throughout. Also, the IC50 in experiment [2] turned out to be 300 nM.
Consider `COc1ccc(OC)c2c1C[C@H](NCCCc1ccccc1)[C@@H](O)C2.Cl`, for which the Decrease in experiment [18] and in experiment [3] was 14% throughout. Further, the IC50 in [2] came to 5500 nM.
For `COc1ccc(CCN(C)CCCC(C#N)(c2ccc(OC)c(OC)c2)C(C)C)cc1OC` (centres undefined), the IC50 is 110 nM in experiment [10] and 300 nM in [2]. The values for the Decrease in [7] and in experiment [11] were 32% and 40%, respectively. This compound displayed a Depletion in experiment [13] of 75%. The same compound gave a Max in experiment [14] of 16%. In experiment [15], this compound returned an Average of 21%.
For `Cl.O[C@H]1Cc2ccccc2C[C@@H]1NCCC(c1ccccc1)c1ccccc1`, the Decrease in experiment [1] came to 8%; in experiment [3], 11%. Further, the IC50 in experiment [2] turned out to be 400 nM.
Take `COc1cc2c(cc1OC)C[C@H](NCCC(c1ccccc1)c1ccccc1)CC2.Cl`: in [2], the IC50 was found to be 200 nM. Besides, the results for the Decrease in experiment [7] and in experiment [11] were 12% and 11%, respectively.
Turning to `COc1cc2c(cc1OC)C[C@H](NCCC(c1ccccc1)c1ccccc1)[C@H](O)C2.Cl`, the IC50 in experiment [2] is 200 nM. Also, the Decrease is 19% in experiment [7] and 14% in experiment [11].
In the case of `COc1ccc(OC)c2c1C[C@H](NCCC(C1CCCCC1)C1CCCCC1)[C@@H](O)C2.Cl`, the results for the Decrease in experiment [1] and in experiment [3] were 23% and 27%, respectively.
